Measurements from the EternaBench riboswitch data.

Test system: MS2 coat protein
Experiment: apparent Kd, MS2 coat protein; higher = weaker binding; RNA-MaP array; FMN 200 µM where present
Method in brief: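 The titrant was SNAP-549-labelled MS2 coat protein, run from 0.7 or 1.5 nM in doubling steps to 3 µM. It was applied to designs transcribed by stalled E. coli RNA polymerase on Illumina sequencing-chip clusters, without ligand first and then with constant ligand, in 100 mM Tris-HCl pH 7.5, 80 mM KCl, 4 mM MgCl2, BSA, DTT, yeast tRNA and Tween-20. The apparent Kd is the median of filtered per-cluster binding-curve fits, with green signal normalised to red-channel RNA signal and control-cluster median Fmax.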

[1] = designed as: OFF switch for flavin mononucleotide, no ligand
[2] = ligand present: flavin mononucleotide, designed as: OFF switch for flavin mononucleotide
[3] = designed as: ON switch for flavin mononucleotide, no ligand
[4] = ligand present: flavin mononucleotide, designed as: ON switch for flavin mononucleotide

Row | Sequence | apparent Kd [1] [nM] | apparent Kd [2] [nM] | apparent Kd [3] [nM] | apparent Kd [4] [nM]
1 | AUAGGGACCUCGCAAUGUUUACAUGAGGAUCACCCAUGUAAGAGAAGGGUCCAGUCAUCUCCUGGAUAGGAUAUCUUACCGUUA | 5.21 | 6.44 |  | 
2 | CCUCCACAUGAGGAUCACCCAUGUCAGGAUAUCGUGUGUGCGUUUUCGGUCUUUCGCGCGAGAAGGGACGACUG | 30.2 | 33 |  | 
3 | CUGUUAUAGGUCCAUUUUUACAACAUGAGGAUCACCCAUGUGCAGGAUAUCGUGUUAAUUUUCAUCGAGAAGGGCAUAGUCACG | 31.5 | 61.2 |  | 
4 | CCAUAAAAGAUCCAAAAUUACAACAUGAGGAUCACCCAUGUGCAGGAUAUCGUGAAAGUAAAAUACGAGAAGGGCAAAAACUGC | 440 | 454 |  | 
5 | GUGGUUGUCGUAGGAUAUGUAGGAUAUUCCUACAUGAGGAUCACCCAUGUUCGCAUGGAAGAAGGACAGAAGGACGAUGACCAG |  |  | 801 | 22.7
6 | GAAUUAUUGAUCCAAUUUUACAACAUGAGGAUCACCCAUGUGCAGGAUAUCGUGUGUUUUAUAUUCGAGAAGGGCAUGAACUUU | 213 | 495 |  | 
7 | CGCUGGUGAGGAUAUGGGUGUGGUUACAUGAGGAUCACCCAUGUGGUGUCGCGCGUGGGUCCAGAAGGCGCGGGUG | 246 | 170 |  | 
8 | UUACCUCAUGAGAAGGACAUGAGGAUCACCCAUGUAGGAUAUCGUGGGAGACUGGUAUUGAAUCUUCGGAUUCAAUACCUGUCU |  |  | 454 | 27.9
9 | AAGUAACAUGAGGAUCACCCAUGUGAGGAUAUGAUUUAAGUUGUAAAAGUAAUAAAGGUCAGAAGGUAUGUGAA | 62.1 | 61.1 |  | 
10 | AAAAAACAUGAGGAUCACCCAUGUGAGGAUAUCGUGCAGAAAAAAAAAAAAAACUGCACGAGAAGGCACAUGAA | 237 | 460 |  | 
11 | GUCAGCUCGUGAGGAUAUACAGCACUGCUUCGGCAGUGUAUUAAGAUCACAUGAGGAUCACCCAUGUAGAAGGCACGAGCUGAU | 28.1 | 599 |  | 
12 | GUAGCACAAGUUAACAUGAGGAUCACCCAUGUCAGAAGACAUGAGGAUAUGGAUGUGAAGAUAAUCCAGAAGGCAUAAUGCUAA |  |  | 774 | 131
13 | UGGACUGGGCAGAAGGGACAUGAGGAUCACCCAUGUCUUGGGCUACUUCAGUCAGGAUAUGCCCAUUGAAUAUCCGAGCAUCAA | 13.7 | 77.4 |  | 
14 | UUUUAACAUGAGGAUCACCCAUGUGAGGAUAUCGAAAUUUAUAUUAAUAUUAAUUAAACGAGAAGGCACAUUUU | 61.5 | 86.4 |  | 
15 | AUUAUUUAUAGUUAUUGGUAAUUGACAGAAGGUGAAAGUGUCACAUGAGGAUCACCCAUGUUCUUCAAGGAUAUGUUGGUUUAC |  |  | 37.6 | 8.4
16 | UCACGGUAUGUAGGAUAUGCAUAGCAUUGCUAUGCAGAAGGACAUGAGGAUCACCCAUGUAUGUAUUCCAUACUAUUCCCGUGU | 6.18 | 6.09 |  | 
17 | AUCGGGAGAGGAUAUACAUGAGGAUCACCCAUGUUGGGAACAUCGGUUUGUUAGUUUCGUAGAAGGCUCGGGCG | 45.5 | 59.6 |  | 
18 | GCUCGGAGAGGAUAUACAUGAGGAUCACCCAUGUAGGUAAGCAGCGAUGGCAGUCCAUGUAGAAGGUUCAGGUG | 43.4 | 49.7 |  | 
19 | UUUAGUUGCGCGCAGGAUAUGUAUUAAUAUACAUGAGGAUCACCCAUGUGAGACCAAAUAGGUCUACAGAAGGGCGAAUCGCGAC |  |  | 446 | 47.6
20 | CCAUCGUGUGUGAGGAUAUGCUGGUCCUUGGAUCAGCAGAAGGCACAUGAGGAUCACCCAUGUGAAAACGAUGG | 17.9 | 56.4 |  | 
21 | GUCAGCUCGUGAGGAUAUACAUGUGCUGGAGACAGCACUAUUGAGUUCACAUGAGGAUCACCCAUGUAGAAGGCACGAGCUGAU | 15.5 | 27.4 |  | 
22 | AUAAAUAUAGCGAUAUGAUCGAGAGAUCAUGUCGCUAAAGUUAGAAGGACAUGAGGAUCACCCAUGUAGGAUAUGGGAGUAUGA |  |  | 170 | 62.8
23 | AGAUAAGUCACAGGAUAUUCCUACAUUAAUAUGGAAGAAGGGUGAGCAUGAUUCGAUACAUGAGGAUCACCCAUGUAUCCGCGA |  |  | 78.4 | 19.7
24 | CUGACAGCGCAGAAGGGAGAUCCUACAUGAGGAUCACCCAUGUGGGCUCUCAGGAUAUGCACGUGUAUACCGAAAGUGGUAUUG |  |  | 13.4 | 5.99
25 | CGGAGGUCAGGAUAUGCAUGGCGGGACUUGCGUCGUGGCGUGCAGAAGGGACAUGAGGAUCACCCAUGUGGAGG | 155 | 267 |  | 
26 | AAUAACAGAGGAUAUACUAUUUUAUGUGUUUGUUGUUUUGAACAUGAGGAUCACCCAUGUAGAAGGCUGAAUAA | 22.6 | 25.6 |  | 
27 | AUGAGUAAAGCAGGAUAUCUAUUGUCUCUGUAACAUGAGGAUCACCCAUGUAGAGAAGGGCUAAGUCUUACUCUUCGGAGUUGA | 14.2 | 13.7 |  | 
28 | AGGGUGUCGCUCAAUAACAUGAGGAUCACCCAUGUGCAUUAGAGAAGGGACCCGGGCGCGUGGAGUCAGGAUAUCUAUCUGCCA | 34.4 | 30 |  | 

Row | Sequence | apparent Kd [1] [nM] | apparent Kd [2] [nM] | apparent Kd [3] [nM] | apparent Kd [4] [nM]
29 | AUCGGCUCGUCAGGAUAUACGUCACUGCGUCAGCAGUGUGGUAAGAUCACAUGAGGAUCACCCAUGUAGAAGGGACGAGCUGAU | 13.6 | 268 |  | 
30 | AACAGACAUGAGGAUCACCCAUGUGAAAACGUACAAGGAUAUGUGUGGAAACCGUACUAUACAGAAGGUGUCUGUC |  |  | 41.3 | 72.5
31 | UACUUGUUAGGAUAUCUUACAUUUGCAUCAUAGCAACCAUUGGAGAAGGGACAUGAGGAUCACCCAUGUUUGGU | 42.3 | 43.8 |  | 
32 | UGGUACAUGGGAGGAUAUCCUCAUGAGACAUGAGGAUCACCCAUGUAUUAUAAGCCGAAAGGCAAGGAGAAGGCCCAUGUACCU |  |  | 90.2 | 19.5
33 | UUUUCAUCAUCAGGAUAUUAACGUGGGCUACUUUAAGAAGGGAUAGUGGGAGAGGAUGUGAAACAUGAGGAUCACCCAUGUUGU |  |  | 14.2 | 10
34 | GGAGAGCAAGGAUAUACAUGAGGAUCACCCAUGUACGGUCAUUUGGGCAUGUCUGUAAGUAGAAGGUGUUUUGG | 45.2 | 58.5 |  | 
35 | UUACUCAUGUAAGGAUAUGCAGCCGAAACGGCUGCAGAAGGUACUACAAUACAUGAGGAUCACCCAUGUAAAAUAAAUAAAGUU |  |  | 53.7 | 22.7
36 | AGGAAACAUGAGGAUCACCCAUGUAAAAGGUGGUUAGGAUAUGCGAUAAUAAAAAUAAUAGCAGAAGGGACAAGAA |  |  | 511 | 432
37 | AGAGUGUCAGGAUAUCCUGCUGUGCGGAAUAUGUAUUCACGGGAGAAGGGACAUGAGGAUCACCCAUGUUUGAG | 20.6 | 20.8 |  | 
38 | CGCCCGGGAGGAUAUCCAAUAUAUGACAUGAGGAUCACCCAUGUUUCCACUCGUACCUCCGGAGAAGGCCCGGCGC | 22.2 | 22.4 |  | 
39 | GCCGAAAAUGUGAGGAUAUACCUAUGGAUACAUAGGUAGAAGGCACAUGAGGAUCACCCAUGUUCCUCAUCGGC | 114 | 435 |  | 
40 | AAUUGACACGUAGGAUAUCGCUCUAAUUUAACACGAGAAGGACGUACAUGAGGAUCACCCAUGUUAAAUGGUGUAGAUUAGUUG | 30.9 | 88 |  | 
41 | UCAUCAACGGGCGGGUCGGUUGGACAUGAGGAUCACCCAUGUAGAAGGACCGGUGGACUCCGCCGGUAGGAUAUACAUUUGGUG | 41.6 | 30.1 |  | 
42 | UUUGGGCCUGUGAGGAUAUGCCCGGGUAAAUUUGGGCAGAAGGCACAUGAGGAUCACCCAUGUAAGGGCCCGGG | 31.5 | 21.4 |  | 
43 | UAAUUAUUUGUGGUAAUACACUAUGAGGAUAUCAAGGAAUAUAACAUGAGGAUCACCCAUGUGAAUGAGAAGGCAUUAUUUAUA |  |  | 14.9 | 9.81
44 | GUUGCUAUCGGAGGAUAUUCAUACCGGAAACGGACAUGAGGAUCACCCAUGUCGCGAAAGCGUUGGGAGAAGGCCGAUAGCAAC |  |  | 248 | 21.4
45 | CUUUUGUGAGGAUAUUAGUAGUAAAUAAAUAAAAUUACUACUGAGAAGGCACAUGAGGAUCACCCAUGUUCCUU | 12.6 | 38 |  | 
46 | GUGUAGAUAGGAUAUGCAAGAGUCUAGCGAAGCUAGAUUCUACAUGAGGAUCACCCAUGUAGAAGGGUCUACAC | 18.3 | 16.1 |  | 
47 | GAAUGUCGGGUAGGAUAUGACGUGCCACGGAGGUCAGAAGGGCCACGACAUGAGGAUCACCCAUGUACUGUAUUCCUUUUUCAA | 22.9 | 60.4 |  | 
48 | GUCAGCUCGUGAGGAUAUACAUGUGCUGGAGACAGCACUAUUAAGUUCACAUGAGGAUCACCCAUGUAGAAGGCACGAGCUGAU | 15.9 | 20.8 |  | 
49 | UGUAUGGACAGAGGAUAUGCCGAUAGGAUCUACUAUCGAAGAAUCCUCACAUGAGGAUCACCCAUGUAGAAGGCUGUCCAUACU | 25.3 | 150 |  | 
50 | GGACAUGUCGUCUACAUGAGGAUCACCCAUGUCGAUAGACAUGAGGAUAUCGAUACAAAUUGUAUCGAGAAGGCAUGCAUGUCC |  |  | 44.9 | 23
51 | UAUAUAAUAAGAGCUGGCUCUAAAACAUGAGGAUCACCCAUGUAGGAUAUCAGCACGAUAAGUGCUGAGAAGGACAACCAGCUC | 16.3 | 17.3 |  | 
52 | GACAUUAUAGGAUAUACAUGAGGAUCACCCAUGUCCGGCGGCCACCGCCAUUCACUGUGUAGAAGGGUAGUUUG | 87.9 | 68.8 |  | 
53 | UAUAUAUAGUAAGGAUAUGUAUCUAUUUUAUAAACAGAAGGUACUGACAUGAGGAUCACCCAUGUUUUAGUGUGGGCAUGUAGA | 92.2 | 114 |  | 
54 | CGAGCUGCUGUGAGGAUAUACCUAUGGAUGCGUGGGUAGAAGGCACAUGAGGAUCACCCAUGUCCUGCAGCUCG | 42.1 | 241 |  | 
55 | AAUGUUGUUGUGAGGAUAUCGUAGUUAUUUUGAAACGAGAAGGCACAUGAGGAUCACCCAUGUUUGUUGAUGGU | 22.9 | 47.9 |  | 
